ChEMBL document CHEMBL1131219, “Inhibition of human alcohol dehydrogenases by formamides” (J Med Chem, 1998)

Columns and labels:
Alcohol dehydrogenase 1C = Alcohol dehydrogenase 1C (Homo sapiens, UniProt P00326); assay: Inhibition of human alcohol dehydrogenase gamma2 activity
Procedure, shortened: (§1)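 Purified human isozyme in 46 mM sodium phosphate with 0.25 mM EDTA, pH 7.0, 25 °C. The varied substrate (ethanol, acetaldehyde or cyclohexanone) was chosen per enzyme, with coenzyme fixed at 0.2 mM NADH or 2.0 mM NAD+. Inhibitor varied over at least a 3-fold range, 20–25 conditions in duplicate.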

[1] = target: All-trans-retinol dehydrogenase [NAD(+)] ADH4 (Homo sapiens, UniProt P08319); assay: Inhibition of human alcohol dehydrogenase pi activity; procedure, shortened: as §1
Alcohol dehydrogenase = Alcohol dehydrogenase (Equus caballus, UniProt P00327+P00328); assay: Inhibition of horse liver alcohol dehydrogenase activity
[2] = target: All-trans-retinol dehydrogenase [NAD(+)] ADH1B (Homo sapiens, UniProt P00325); assay: Inhibition of human alcohol dehydrogenase beta 1 activity; procedure, shortened: as §1
Alcohol dehydrogenase 1A = Alcohol dehydrogenase 1A (Homo sapiens, UniProt P07327); assay: Inhibition of human alcohol dehydrogenase alpha activity
Procedure, shortened: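 Purified human α isozyme. Buffer was 46 mM sodium phosphate with 0.25 mM EDTA, pH 7.0, 25 °C; runs were also done in 33 mM phosphate/EDTA, pH 8.0. NADH 0.2 mM or NAD+ 2.0 mM held fixed. NADH change followed at 340 nm.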

[3] = target: T1, All-trans-retinol dehydrogenase [NAD(+)] ADH7 (Homo sapiens, UniProt P40394); assay: Inhibition of human alcohol dehydrogenase sigma activity; procedure, shortened: as §1
[4] = target: T1, All-trans-retinol dehydrogenase [NAD(+)] ADH7; assay: Inhibitory activity against human alcohol dehydrogenase sigma.; procedure, shortened: as §1

T1 sequence (P40394 whole entry): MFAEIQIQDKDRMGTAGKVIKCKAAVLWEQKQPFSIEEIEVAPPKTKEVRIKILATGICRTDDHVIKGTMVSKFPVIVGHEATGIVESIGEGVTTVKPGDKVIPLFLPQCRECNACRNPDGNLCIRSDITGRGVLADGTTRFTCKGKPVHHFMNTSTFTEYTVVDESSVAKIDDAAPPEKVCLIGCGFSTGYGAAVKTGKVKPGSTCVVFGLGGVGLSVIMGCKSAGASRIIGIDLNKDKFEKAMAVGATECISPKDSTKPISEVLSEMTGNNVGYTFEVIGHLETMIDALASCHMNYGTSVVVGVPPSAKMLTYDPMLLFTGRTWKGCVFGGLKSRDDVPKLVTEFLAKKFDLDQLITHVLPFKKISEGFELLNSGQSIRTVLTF
Chain of All-trans-retinol dehydrogenase [NAD(+)] ADH4 (P08319 whole entry): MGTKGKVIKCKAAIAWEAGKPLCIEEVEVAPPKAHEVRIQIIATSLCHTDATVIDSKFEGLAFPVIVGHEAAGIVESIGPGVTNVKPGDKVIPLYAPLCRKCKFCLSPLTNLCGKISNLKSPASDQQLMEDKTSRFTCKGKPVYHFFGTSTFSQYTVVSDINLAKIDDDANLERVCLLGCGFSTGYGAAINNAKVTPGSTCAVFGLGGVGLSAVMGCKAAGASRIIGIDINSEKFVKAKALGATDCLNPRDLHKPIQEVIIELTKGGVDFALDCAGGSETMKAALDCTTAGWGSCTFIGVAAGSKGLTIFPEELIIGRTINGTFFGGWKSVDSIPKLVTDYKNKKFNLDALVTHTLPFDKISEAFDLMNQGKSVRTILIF
Chain of Alcohol dehydrogenase 1A (P07327 whole entry): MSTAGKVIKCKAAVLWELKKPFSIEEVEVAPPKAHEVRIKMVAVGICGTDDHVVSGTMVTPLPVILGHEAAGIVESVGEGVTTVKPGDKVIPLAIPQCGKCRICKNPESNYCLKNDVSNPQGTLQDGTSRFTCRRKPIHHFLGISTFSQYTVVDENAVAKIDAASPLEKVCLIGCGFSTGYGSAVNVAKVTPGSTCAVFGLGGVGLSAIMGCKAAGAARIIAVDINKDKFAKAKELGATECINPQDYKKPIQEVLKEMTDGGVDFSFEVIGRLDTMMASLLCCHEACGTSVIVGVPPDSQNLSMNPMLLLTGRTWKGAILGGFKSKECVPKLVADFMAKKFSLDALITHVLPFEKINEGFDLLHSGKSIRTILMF
Chain of Alcohol dehydrogenase 1C (P00326 whole entry): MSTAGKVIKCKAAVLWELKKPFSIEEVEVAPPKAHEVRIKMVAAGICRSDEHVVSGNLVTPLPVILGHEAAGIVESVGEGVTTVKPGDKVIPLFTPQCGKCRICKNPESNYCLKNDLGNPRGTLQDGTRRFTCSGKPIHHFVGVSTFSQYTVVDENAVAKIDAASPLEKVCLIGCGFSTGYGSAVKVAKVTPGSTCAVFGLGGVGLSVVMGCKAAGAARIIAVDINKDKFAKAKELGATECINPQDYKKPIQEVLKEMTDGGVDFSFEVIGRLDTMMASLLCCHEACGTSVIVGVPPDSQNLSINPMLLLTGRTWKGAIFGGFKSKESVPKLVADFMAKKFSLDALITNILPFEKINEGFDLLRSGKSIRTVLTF
Chain of All-trans-retinol dehydrogenase [NAD(+)] ADH1B (P00325 whole entry): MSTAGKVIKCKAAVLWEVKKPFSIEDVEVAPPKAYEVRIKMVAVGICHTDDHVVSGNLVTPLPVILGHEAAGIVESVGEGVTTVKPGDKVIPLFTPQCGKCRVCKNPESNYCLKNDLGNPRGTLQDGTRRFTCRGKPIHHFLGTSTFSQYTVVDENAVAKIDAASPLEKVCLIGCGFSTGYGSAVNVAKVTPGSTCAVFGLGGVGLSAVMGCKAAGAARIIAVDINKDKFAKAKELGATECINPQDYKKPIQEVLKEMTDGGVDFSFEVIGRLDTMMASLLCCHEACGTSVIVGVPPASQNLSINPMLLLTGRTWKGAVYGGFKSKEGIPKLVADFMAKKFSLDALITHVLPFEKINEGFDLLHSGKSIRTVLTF

Row | SMILES | Ki (Alcohol dehydrogenase 1C) | Ki [1] | Ki (Alcohol dehydrogenase) | Ki [2] | Ki (Alcohol dehydrogenase 1A) | Ki [3] | Ki [4]
1 | O=CN(C1CCCC1)C1CCC1 [CYCLOBUTYL(CYCLOPENTYL)FORMAMIDE] | 47 µM | 360 µM | 8600 µM | 10000 µM | 0.36 µM | 1100 µM | 
2 | CCCCCCCNC=O [HEPTYLFORMAMIDE] | 12 µM | 11 µM | 3 µM | 0.33 µM | 3.6 µM | 0.74 µM | 
3 | O=CNC1CCCC1 | 13 µM | 150 µM | 7.6 µM | 7.3 µM | 3.9 µM | 28 µM | 
4 | O=CNC1CCCCC1 [CYCLOHEXYLFORMAMIDE] | 5.2 µM | 84 µM |  | 3.4 µM | 2.3 µM | 380 µM | 
5 | CCCN(C=O)C1CCCCC1 | 160 µM |  | 5200 µM | 4000 µM | 14 µM |  | 
6 | CCCN(C=O)C1CCCC1 | 21 µM | 191 µM | 1900 µM | 2800 µM | 4.5 µM | 1700 µM | 
7 | O=CN(C1CCCC1)C1CCCC1 | 1000 µM |  | 2600 µM | 1600 µM | 7.4 µM |  | 
8 | CN(C=O)C1CCCCC1 | 40 µM | 120 µM | 600 µM | 920 µM | 5.5 µM | 4900 µM | 
9 | CCN(C=O)C1CCCCC1 | 33 µM |  | 1400 µM | 1500 µM | 4.5 µM |  | 
10 | O=CN(C1CCCC1)C1CC1 | 4.6 µM | 96 µM | 110 µM | 4600 µM | 0.88 µM | 930 µM | 
11 | O=CNC1CCC1 | 45 µM | 450 µM | 1.7 µM | 2.9 µM | 3.8 µM |  | 54 µM
12 | CC(C)N(C=O)C1CCCCC1 | 83 µM | 150 µM | 470 µM | 46 µM | 24 µM | 1300 µM | 
13 | CCCCCCCN(C=O)C1CC1 | 2.1 µM | 31 µM | 1100 µM | 1900 µM | 1.9 µM | 960 µM | 
14 | CC(C)CNC=O | 54 µM | 340 µM | 13 µM | 26 µM | 5.5 µM | 180 µM | 
15 | CCCNC=O | 120 µM | 300 µM | 10 µM | 5.5 µM | 5.6 µM | 21 µM | 
16 | CCCCCCC(C)NC=O (centres undefined) | 0.41 µM | 40 µM | 5.4 µM | 1.7 µM | 7 µM | 100 µM | 
17 | O=CN(C1CCC1)C1CCC1 | 19 µM | 280 µM | 7200 µM | 4900 µM | 1.8 µM | 1800 µM | 
18 | CC(C)NC=O | 15 µM | 1900 µM | 2.6 µM | 19 µM | 22 µM | 210 µM | 
19 | O=CN(C1CCCCC1)C1CC1 | 120 µM |  | 440 µM | 250 µM | 5.9 µM | 640 µM | 
20 | O=CNCC1CCCCC1 | 5.8 µM | 7.1 µM | 12 µM | 1 µM | 3.6 µM | 47 µM | 
21 | O=CNC1CC1 | 700 µM | 5200 µM | 100 µM | 6.4 µM | 33 µM | 300 µM | 
22 | CCCCNC=O | 100 µM | 110 µM | 16 µM | 11 µM | 7.2 µM | 30 µM | 
